Data: ChEMBL document CHEMBL1152312, “Neopyrrolomycins with broad spectrum antibacterial activity” (2009)
Converted amounts (≈) assume the structure as drawn. The source made the active and inactive calls. No cut-off for these calls is given here.

Key:
[1] = tested on: Escherichia coli; assay: Antibacterial activity against Escherichia coli 25922 by microdilution method; assay type: functional
How it was run: (§1)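 MIC determined by CLSI broth microdilution; organisms were ATCC strains and clinical isolates.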

[2] = tested on: Escherichia coli; assay: Antibacterial activity against Escherichia coli 1411 by microdilution method; assay type: functional; how it was run: as §1
[3] = tested on: Klebsiella pneumoniae; assay: Antibacterial activity against Klebsiella pneumoniae 4352 by microdilution method; assay type: functional; how it was run: as §1
[4] = tested on: Staphylococcus aureus; assay: Antibacterial activity against methicillin-resistant Staphylococcus aureus 43300 by microdilution method; assay type: functional
How it was run: (§2)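 MIC values from CLSI broth microdilution. Strains came from the ATCC collection and from clinical isolates.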

[5] = tested on: Staphylococcus aureus; assay: Antibacterial activity against methicillin-sensitive Staphylococcus aureus 6538 by microdilution method; assay type: functional; how it was run: as §2
[6] = tested on: Staphylococcus aureus; assay: Antibacterial activity against methicillin-sensitive Staphylococcus aureus 29213 by microdilution method; assay type: functional; how it was run: as §2
[7] = tested on: Pseudomonas aeruginosa; assay: Antibacterial activity against Pseudomonas aeruginosa 27853 by microdilution method; assay type: functional; how it was run: as §1
[8] = tested on: Streptococcus pneumoniae; assay: Antibacterial activity against Streptococcus pneumoniae 49619 by microdilution method; assay type: functional; how it was run: as §1
[9] = tested on: Enterococcus faecium; assay: Antibacterial activity against vancomycin-resistant Enterococcus faecium 700221 by microdilution method; assay type: functional; how it was run: as §2
[10] = tested on: HepG2; assay: Cytotoxicity against human HepG2 cells assessed as effect on cell viability at 43 ug/mL after 48 hrs by celltiter glow assay; assay type: functional, cell-based
How it was run: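 HepG2 grown in MEM with 10% heat-inactivated FBS, 0.10 mM nonessential amino acids, 1 mM pyruvate, 37 °C, 5% CO2. Seeded at 1.25 × 10^5 cells/mL 24 h before treatment. DMSO-dissolved compounds tested over 0.6–128 µg/mL (1% final DMSO) for 48 h. Luminescent CellTiter-Glo viability read-out relative to DMSO control; CC90 taken.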

[11] = tested on: NHDF; assay: Cytotoxicity against NHDF cells after 48 hrs by celltiter glow assay; assay type: functional; details: Homo sapiens
How it was run: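 Fibroblasts kept at 37 °C, 5% CO2 in FGM-2 medium, passage ≤16. Seeded at 1.25 × 10^5 cells/mL 24 h before dosing. Compounds dissolved in DMSO, tested 0.6–128 µg/mL at 1% final DMSO for 48 h. Viability by CellTiter-Glo luminescence, expressed as percent of DMSO control.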

[12] = tested on: Pseudomonas aeruginosa; assay: Antibacterial activity against Pseudomonas aeruginosa 1473 by microdilution method; assay type: functional; how it was run: as §2
[13] = tested on: Staphylococcus aureus; assay: Antibacterial activity against methicillin-sensitive Staphylococcus aureus 100 ATCC 29213 by microdilution method; assay type: functional; how it was run: as §2
[14] = tested on: Staphylococcus aureus; assay: Antibacterial activity against methicillin-resistant Staphylococcus aureus 1137 by microdilution method; assay type: functional; how it was run: as §2
[15] = tested on: Staphylococcus aureus; assay: Antibacterial activity against methicillin-resistant Staphylococcus aureus 2170 by microdilution method; assay type: functional; how it was run: as §2
[16] = tested on: Staphylococcus aureus; assay: Antibacterial activity against vancomycin-intermediate Staphylococcus aureus 2012 by microdilution method; assay type: functional; how it was run: as §2
[17] = tested on: Staphylococcus aureus; assay: Antibacterial activity against vancomycin-intermediate Staphylococcus aureus 2018 by microdilution method; assay type: functional; how it was run: as §2
[18] = tested on: Staphylococcus aureus; assay: Antibacterial activity against Linezolid, methicillin-resistant Staphylococcus aureus 1725 by microdilution method; assay type: functional; how it was run: as §2
[19] = tested on: Staphylococcus aureus; assay: Antibacterial activity against Linezolid, methicillin-resistant Staphylococcus aureus 1651 by microdilution method; assay type: functional; how it was run: as §2
[20] = tested on: Staphylococcus aureus; assay: Antibacterial activity against community-acquired Staphylococcus aureus 2144 by microdilution method; assay type: functional; how it was run: as §2
[21] = tested on: Staphylococcus epidermidis; assay: Antibacterial activity against methicillin-sensitive Staphylococcus epidermidis 1597 by microdilution method; assay type: functional; how it was run: as §2
[22] = tested on: Staphylococcus epidermidis; assay: Antibacterial activity against methicillin-resistant Staphylococcus epidermidis 1452 by microdilution method; assay type: functional; how it was run: as §2
[23] = tested on: Staphylococcus epidermidis; assay: Antibacterial activity against Staphylococcus epidermidis 495 by microdilution method; assay type: functional; how it was run: as §2
[24] = tested on: Enterococcus faecalis; assay: Antibacterial activity against vancomycin-resistant Enterococcus faecalis 846 by microdilution method; assay type: functional; how it was run: as §2
[25] = tested on: Enterococcus faecium; assay: Antibacterial activity against vancomycin-sensitive Enterococcus faecium 843 by microdilution method; assay type: functional; how it was run: as §2
[26] = tested on: Enterococcus faecium; assay: Antibacterial activity against vancomycin-resistant Enterococcus faecium 1254 by microdilution method; assay type: functional; how it was run: as §2
[27] = tested on: Streptococcus pneumoniae; assay: Antibacterial activity against penicillin-susceptible Streptococcus pneumoniae 866 by microdilution method; assay type: functional; how it was run: as §2
[28] = tested on: Streptococcus pneumoniae; assay: Antibacterial activity against penicillin-resistant Streptococcus pneumoniae 940 by microdilution method; assay type: functional; how it was run: as §2
[29] = tested on: Streptococcus pneumoniae; assay: Antibacterial activity against penicillin-resistant Streptococcus pneumoniae 748 by microdilution method; assay type: functional; how it was run: as §2
[30] = tested on: Streptococcus pneumoniae; assay: Antibacterial activity against quinolone-resistant Streptococcus pneumoniae 376 by microdilution method; assay type: functional; how it was run: as §2
[31] = tested on: Streptococcus pneumoniae; assay: Antibacterial activity against quinolone-resistant Streptococcus pneumoniae 379 by microdilution method; assay type: functional; how it was run: as §2
[32] = tested on: Streptococcus pneumoniae; assay: Antibacterial activity against multidrug-resistant Streptococcus pneumoniae 933 by microdilution method; assay type: functional; how it was run: as §2
[33] = tested on: Streptococcus pneumoniae; assay: Antibacterial activity against Streptococcus pneumoniae 1195 ATCC 49619 by microdilution method; assay type: functional; how it was run: as §2
[34] = tested on: Streptococcus pyogenes; assay: Antibacterial activity against Streptococcus pyogenes 723 by microdilution method; assay type: functional; how it was run: as §2
[35] = tested on: Streptococcus agalactiae; assay: Antibacterial activity against Streptococcus agalactiae 2033 by microdilution method; assay type: functional; how it was run: as §2
[36] = tested on: Moraxella catarrhalis; assay: Antibacterial activity against Moraxella catarrhalis 557 by microdilution method; assay type: functional; how it was run: as §2
[37] = tested on: Haemophilus influenzae; assay: Antibacterial activity against ampicillin-resistant Haemophilus influenzae 1742 by microdilution method; assay type: functional; how it was run: as §2
[38] = tested on: Haemophilus influenzae; assay: Antibacterial activity against Haemophilus influenzae 1224 ATCC 49247 by microdilution method; assay type: functional; how it was run: as §2
[39] = tested on: Haemophilus parainfluenzae; assay: Antibacterial activity against Haemophilus parainfluenzae 2319 ATCC 7901 by microdilution method; assay type: functional; how it was run: as §2
[40] = tested on: Escherichia coli; assay: Antibacterial activity against Escherichia coli 102 ATCC 25922 by microdilution method; assay type: functional; how it was run: as §2
[41] = tested on: Escherichia coli; assay: Antibacterial activity against extended spectrum beta-lactamase-producing Escherichia coli 2269 by microdilution method; assay type: functional; how it was run: as §2
[42] = tested on: Klebsiella pneumoniae; assay: Antibacterial activity against Klebsiella pneumoniae 2239 by microdilution method; assay type: functional; how it was run: as §2
[43] = tested on: Klebsiella pneumoniae; assay: Antibacterial activity against ampicillin beta-lactamase, multidrug-resistant Klebsiella pneumoniae 2262 by microdilution method; assay type: functional; how it was run: as §2
[44] = tested on: Serratia marcescens; assay: Antibacterial activity against Serratia marcescens 1635 by microdilution method; assay type: functional; how it was run: as §2

Oc1cc(Cl)cc(Cl)c1-n1cc(Cl)c(Cl)c1Cl [NEOPYRROLOMYCIN C] was tested, and the MIC90 [1] was 16 µg/mL (≈ 48.3 µM), the MIC90 [2] was 16 µg/mL (≈ 48.3 µM) and the MIC90 [3] was 16 µg/mL (≈ 48.3 µM). It also gave an MIC90 [4] of 1 µg/mL (≈ 3.02 µM), an MBC [5] of 8 µg/mL (≈ 24.1 µM) and an MIC90 [5] of 2 µg/mL (≈ 6.03 µM). It also gave an MIC90 [6] of 2 µg/mL (≈ 6.03 µM), an MIC90 [7] of 32 µg/mL (≈ 96.6 µM) and an MIC90 [8] of 8 µg/mL (≈ 24.1 µM). For the same molecule, the MIC90 [9] was 2 µg/mL (≈ 6.03 µM), the Activity [10] was “Active” and the CC90 [11] was 43 µg/mL (≈ 130 µM).
For Oc1cc(Cl)c(Cl)cc1-n1cc(Cl)c(Cl)c1Cl [NEOPYRROLOMYCIN D], the MIC90 [1] was 16 µg/mL (≈ 48.3 µM), the MIC90 [2] was 16 µg/mL (≈ 48.3 µM) and the MIC90 [3] was 16 µg/mL (≈ 48.3 µM). The MIC90 [4] was 2 µg/mL (≈ 6.03 µM), the MBC [5] was 8 µg/mL (≈ 24.1 µM) and the MIC90 [5] was 2 µg/mL (≈ 6.03 µM). The MIC90 [6] was 2 µg/mL (≈ 6.03 µM), the MIC90 [7] was 32 µg/mL (≈ 96.6 µM) and the MIC90 [8] was 8 µg/mL (≈ 24.1 µM). For the same molecule, the MIC90 [9] was 4 µg/mL (≈ 12.1 µM), the Activity [10] was “Active” and the CC90 [11] was 43 µg/mL (≈ 130 µM).
With CN[C@H](CC(C)C)C(=O)N[C@H]1C(=O)N[C@@H](CC(N)=O)C(=O)N[C@H]2C(=O)N[C@H]3C(=O)N[C@H](C(=O)N[C@H](C(=O)O)c4cc(O)cc(O)c4-c4cc3ccc4O)[C@H](O)c3ccc(c(Cl)c3)Oc3cc2cc(c3O[C@@H]2O[C@H](CO)[C@@H](O)[C@H](O)[C@H]2O[C@H]2C[C@](C)(N)[C@H](O)[C@H](C)O2)Oc2ccc(cc2Cl)[C@H]1O [VANCOMYCIN] the MIC90 [12] was > 64 µg/mL, the MIC90 [13] was 2 µg/mL (≈ 1.38 µM) and the MIC90 [14] was 1 µg/mL (≈ 0.69 µM). It also gave an MIC90 [15] of 1 µg/mL (≈ 0.69 µM), an MIC90 [16] of 16 µg/mL (≈ 11 µM) and an MIC90 [17] of 8 µg/mL (≈ 5.52 µM). It also gave an MIC90 [18] of 2 µg/mL (≈ 1.38 µM), an MIC90 [19] of 1 µg/mL (≈ 0.69 µM) and an MIC90 [20] of 0.12 µg/mL (≈ 0.0828 µM). The MIC90 [21] was 2 µg/mL (≈ 1.38 µM), the MIC90 [22] was 4 µg/mL (≈ 2.76 µM) and the MIC90 [23] was 2 µg/mL (≈ 1.38 µM). The MIC90 [24] was > 64 µg/mL, the MIC90 [25] was 2 µg/mL (≈ 1.38 µM) and the MIC90 [26] was > 64 µg/mL. It also gave an MIC90 [27] of 0.5 µg/mL (≈ 0.345 µM), an MIC90 [28] of 0.25 µg/mL (≈ 0.173 µM) and an MIC90 [29] of 0.5 µg/mL (≈ 0.345 µM). For the same molecule, the MIC90 [30] was 0.2 µg/mL (≈ 0.138 µM), the MIC90 [31] was 0.5 µg/mL (≈ 0.345 µM) and the MIC90 [32] was 1 µg/mL (≈ 0.69 µM). For the same molecule, the MIC90 [33] was 0.25 µg/mL (≈ 0.173 µM), the MIC90 [34] was 0.5 µg/mL (≈ 0.345 µM) and the MIC90 [35] was 0.5 µg/mL (≈ 0.345 µM). For the same molecule, the MIC90 [36] was > 64 µg/mL, the MIC90 [37] was > 64 µg/mL and the MIC90 [38] was > 64 µg/mL. The MIC90 [39] was 64 µg/mL (≈ 44.2 µM), the MIC90 [40] was > 64 µg/mL and the MIC90 [41] was > 64 µg/mL. For the same molecule, the MIC90 [42] was > 64 µg/mL, the MIC90 [43] was > 64 µg/mL and the MIC90 [44] was > 64 µg/mL.
